Source: ChEMBL document CHEMBL1132287, “Selective, tight-binding inhibitors of integrin alpha4beta1 that inhibit allergic airway responses” (J Med Chem, 1999)
pIC50: −log10 of the molar value. *1 amine or outer side, *2 acyl side, *3 side chain or, on linkers, in order; H or OH if unused. Where a SMILES comes first, the peptide text is derived from it. [ ]: non-standard residue; d: D form. The star is where a group is joined. X1 = O=C(Cc1ccc(N[*:1])cc1)[*:2]; NH(2-Me-phenyl) = Cc1ccccc1N*; PhAc = O=C(Cc1ccccc1)*; CO = O=C([*:1])[*:2]; Ahx = NCCCCCC(=O)O

Assays:
Integrin alpha-4/beta-1 [1] = biological target: T1, Integrin alpha-4/beta-1 (Homo sapiens, UniProt P05556+P13612); assay: Inhibition of integrin alpha4-beta1 binding to VCAM-Ig; format: protein-complex assay
T1 sequence (P05556 whole entry, one chain of several): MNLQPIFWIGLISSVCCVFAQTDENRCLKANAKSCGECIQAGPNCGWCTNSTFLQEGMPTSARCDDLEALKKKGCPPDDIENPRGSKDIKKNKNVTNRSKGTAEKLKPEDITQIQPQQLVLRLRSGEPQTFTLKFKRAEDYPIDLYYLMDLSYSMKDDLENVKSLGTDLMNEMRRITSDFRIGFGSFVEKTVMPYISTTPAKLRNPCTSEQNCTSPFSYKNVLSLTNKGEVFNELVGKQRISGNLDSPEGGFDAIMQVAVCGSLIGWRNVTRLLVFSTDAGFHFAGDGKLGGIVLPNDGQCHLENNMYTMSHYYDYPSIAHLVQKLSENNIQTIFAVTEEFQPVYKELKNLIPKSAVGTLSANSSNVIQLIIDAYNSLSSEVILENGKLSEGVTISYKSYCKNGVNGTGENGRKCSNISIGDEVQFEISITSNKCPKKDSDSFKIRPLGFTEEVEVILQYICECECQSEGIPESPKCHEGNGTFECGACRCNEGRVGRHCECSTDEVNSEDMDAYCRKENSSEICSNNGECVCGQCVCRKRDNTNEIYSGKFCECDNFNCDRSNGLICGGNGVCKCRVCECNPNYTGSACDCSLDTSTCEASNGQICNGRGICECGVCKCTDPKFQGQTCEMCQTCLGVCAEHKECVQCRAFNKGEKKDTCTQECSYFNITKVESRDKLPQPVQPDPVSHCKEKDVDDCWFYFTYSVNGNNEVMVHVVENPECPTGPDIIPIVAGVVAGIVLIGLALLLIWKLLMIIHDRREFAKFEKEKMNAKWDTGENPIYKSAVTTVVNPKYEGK

Integrin alpha-4/beta-1 [2] = biological target: T1, Integrin alpha-4/beta-1; assay: Inhibition of integrin alpha4-beta1 adhesion to Jurkat cells; format: cell-based
How it was run: (§1)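 BCECF-AM-labeled Jurkat cells (20 min, 37 °C) incubated 30 min with serial inhibitor dilutions or vehicle plus 1 mM MnCl2 in wells coated overnight at 4 °C with 1 ug/mL CS-1–BSA conjugate; after washing, bound cells read by fluorescence at 530 nm.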

[3] = Inhibition of integrin alpha6-beta1 adhesion using K562 cells expressing alpha-6; format: cell-based, Homo sapiens
How it was run: (§2)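 BCECF-AM-labeled cells incubated 30 min at room temperature with inhibitor (1 nM–100 uM serial dilutions) or vehicle plus 1 mM MnCl2 in wells coated overnight at 4 °C with ligand; bound cells read at 530 nm. alpha4beta7: JY cells on CS-1–BSA 1 ug/mL; alpha5beta1: K562 on human 120 kD fibronectin fragment 5 ug/mL; alpha6beta1: alpha6-K562 on mouse laminin 20 ug/mL. IC50 from inhibition curves.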

Integrin alpha-4/beta-7 = biological target: T2, Integrin alpha-4/beta-7 (Homo sapiens, UniProt P13612+P26010); assay: Inhibition of integrin alpha4-beta7 adhesion to JY cells; format: cell-based; how it was run: as §2
T2 sequence (P13612 whole entry): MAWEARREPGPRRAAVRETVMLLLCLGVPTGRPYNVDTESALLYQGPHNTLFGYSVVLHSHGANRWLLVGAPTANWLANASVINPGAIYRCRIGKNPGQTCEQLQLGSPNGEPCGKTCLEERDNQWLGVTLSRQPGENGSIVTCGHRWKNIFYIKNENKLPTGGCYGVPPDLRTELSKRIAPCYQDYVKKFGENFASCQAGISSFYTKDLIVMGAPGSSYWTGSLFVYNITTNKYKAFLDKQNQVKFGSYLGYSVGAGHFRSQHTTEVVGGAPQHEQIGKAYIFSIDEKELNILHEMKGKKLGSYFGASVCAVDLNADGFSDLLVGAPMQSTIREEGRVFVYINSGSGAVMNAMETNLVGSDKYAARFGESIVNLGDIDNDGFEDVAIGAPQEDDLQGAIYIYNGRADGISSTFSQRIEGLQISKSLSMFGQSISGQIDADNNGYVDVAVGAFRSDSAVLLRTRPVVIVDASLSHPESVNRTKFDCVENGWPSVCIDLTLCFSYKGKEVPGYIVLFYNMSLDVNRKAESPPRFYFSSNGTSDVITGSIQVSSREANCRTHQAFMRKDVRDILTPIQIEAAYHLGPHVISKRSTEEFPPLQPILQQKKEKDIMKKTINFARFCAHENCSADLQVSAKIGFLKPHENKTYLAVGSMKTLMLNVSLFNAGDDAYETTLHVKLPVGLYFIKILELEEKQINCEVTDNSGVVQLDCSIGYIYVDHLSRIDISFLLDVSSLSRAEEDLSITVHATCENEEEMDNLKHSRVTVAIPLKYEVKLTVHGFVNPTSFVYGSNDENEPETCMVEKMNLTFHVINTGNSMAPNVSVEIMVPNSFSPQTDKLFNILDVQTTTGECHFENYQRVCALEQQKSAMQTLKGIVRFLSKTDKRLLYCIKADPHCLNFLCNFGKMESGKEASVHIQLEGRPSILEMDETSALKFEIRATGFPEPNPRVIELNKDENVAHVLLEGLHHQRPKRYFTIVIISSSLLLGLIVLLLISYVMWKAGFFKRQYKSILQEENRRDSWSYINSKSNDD
T2 sequence (P26010 whole entry): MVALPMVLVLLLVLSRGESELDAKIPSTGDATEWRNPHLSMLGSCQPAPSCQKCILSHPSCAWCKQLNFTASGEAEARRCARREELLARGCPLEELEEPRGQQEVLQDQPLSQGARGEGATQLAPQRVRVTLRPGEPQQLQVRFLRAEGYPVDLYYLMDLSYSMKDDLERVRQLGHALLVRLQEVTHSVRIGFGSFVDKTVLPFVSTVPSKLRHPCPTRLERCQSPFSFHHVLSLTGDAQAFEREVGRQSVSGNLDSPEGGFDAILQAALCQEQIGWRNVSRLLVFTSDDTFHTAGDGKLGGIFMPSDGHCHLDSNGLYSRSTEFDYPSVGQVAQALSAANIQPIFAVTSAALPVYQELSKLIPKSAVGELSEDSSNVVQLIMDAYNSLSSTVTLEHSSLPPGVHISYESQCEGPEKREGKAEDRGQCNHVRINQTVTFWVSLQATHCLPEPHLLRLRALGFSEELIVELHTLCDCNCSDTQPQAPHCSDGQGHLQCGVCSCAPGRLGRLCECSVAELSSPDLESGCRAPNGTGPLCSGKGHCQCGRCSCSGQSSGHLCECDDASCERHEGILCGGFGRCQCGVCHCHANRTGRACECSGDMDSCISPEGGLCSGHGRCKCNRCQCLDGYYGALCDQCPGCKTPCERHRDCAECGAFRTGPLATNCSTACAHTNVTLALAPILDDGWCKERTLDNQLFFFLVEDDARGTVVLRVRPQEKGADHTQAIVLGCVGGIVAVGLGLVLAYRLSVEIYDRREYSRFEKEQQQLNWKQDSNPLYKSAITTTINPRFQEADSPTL

Integrin alpha-5/beta-1 = Integrin alpha-5/beta-1 (Homo sapiens, UniProt P05556+P08648); assay: Inhibition of integrin alpha5-beta1 adhesion to K562 cells; format: cell-based; how it was run: as §2
[4] = biological target: Integrin alpha-IIb/beta-3 (Homo sapiens, UniProt P05106+P08514); assay: Inhibition of integrin alphaIIb-beta3 adhesion to human citreated platelets
Integrin alpha-IIb/beta-3, sequence (P05106 27-788 limits assumed): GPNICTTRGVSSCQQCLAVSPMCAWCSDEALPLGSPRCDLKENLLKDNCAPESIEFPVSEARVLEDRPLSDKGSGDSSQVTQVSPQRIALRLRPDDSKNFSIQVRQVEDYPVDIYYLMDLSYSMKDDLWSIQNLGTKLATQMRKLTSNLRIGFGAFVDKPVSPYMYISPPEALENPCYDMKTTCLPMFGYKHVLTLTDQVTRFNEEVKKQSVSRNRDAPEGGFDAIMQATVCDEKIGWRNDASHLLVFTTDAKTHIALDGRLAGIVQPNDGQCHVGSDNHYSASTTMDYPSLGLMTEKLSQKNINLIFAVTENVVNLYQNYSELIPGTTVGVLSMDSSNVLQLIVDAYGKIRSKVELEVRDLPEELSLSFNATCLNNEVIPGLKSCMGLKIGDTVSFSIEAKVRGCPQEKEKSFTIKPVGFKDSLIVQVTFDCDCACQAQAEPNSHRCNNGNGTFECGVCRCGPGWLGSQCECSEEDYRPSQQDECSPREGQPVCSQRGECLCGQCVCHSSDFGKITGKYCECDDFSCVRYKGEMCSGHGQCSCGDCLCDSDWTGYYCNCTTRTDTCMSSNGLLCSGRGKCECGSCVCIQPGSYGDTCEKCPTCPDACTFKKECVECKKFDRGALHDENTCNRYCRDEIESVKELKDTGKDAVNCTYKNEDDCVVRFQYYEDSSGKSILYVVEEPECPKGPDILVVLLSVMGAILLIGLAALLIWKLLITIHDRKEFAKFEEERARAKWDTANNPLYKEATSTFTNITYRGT
Integrin alpha-IIb/beta-3, sequence (P08514 32-887 limits assumed): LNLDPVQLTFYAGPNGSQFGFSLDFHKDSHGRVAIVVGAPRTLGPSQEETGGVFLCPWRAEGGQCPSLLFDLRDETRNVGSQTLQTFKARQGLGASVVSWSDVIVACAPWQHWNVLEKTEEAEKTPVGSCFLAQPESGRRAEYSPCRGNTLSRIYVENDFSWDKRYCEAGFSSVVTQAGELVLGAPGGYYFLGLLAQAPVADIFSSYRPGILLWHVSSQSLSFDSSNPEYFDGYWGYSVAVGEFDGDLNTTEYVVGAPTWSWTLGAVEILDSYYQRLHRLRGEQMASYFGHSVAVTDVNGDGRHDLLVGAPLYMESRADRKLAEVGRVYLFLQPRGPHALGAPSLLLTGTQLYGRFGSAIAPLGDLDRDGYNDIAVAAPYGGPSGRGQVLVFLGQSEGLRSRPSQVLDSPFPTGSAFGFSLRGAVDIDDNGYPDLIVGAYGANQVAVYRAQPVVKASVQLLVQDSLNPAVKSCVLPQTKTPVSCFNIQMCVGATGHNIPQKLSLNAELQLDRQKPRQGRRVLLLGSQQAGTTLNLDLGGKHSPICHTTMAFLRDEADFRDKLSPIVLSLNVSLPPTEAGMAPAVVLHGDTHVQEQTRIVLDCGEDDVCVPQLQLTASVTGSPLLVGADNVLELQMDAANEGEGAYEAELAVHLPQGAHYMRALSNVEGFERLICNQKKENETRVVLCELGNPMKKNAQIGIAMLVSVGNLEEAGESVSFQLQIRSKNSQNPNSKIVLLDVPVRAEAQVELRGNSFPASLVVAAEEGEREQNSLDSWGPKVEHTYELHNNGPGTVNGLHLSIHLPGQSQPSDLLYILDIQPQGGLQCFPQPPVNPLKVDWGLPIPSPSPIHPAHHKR
Integrin alpha-IIb/beta-3, sequence (P08514 891-1039 limits assumed): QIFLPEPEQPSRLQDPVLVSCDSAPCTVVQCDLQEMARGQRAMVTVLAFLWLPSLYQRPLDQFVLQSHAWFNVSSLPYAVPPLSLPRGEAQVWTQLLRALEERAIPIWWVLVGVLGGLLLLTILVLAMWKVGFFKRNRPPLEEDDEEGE

[5] = biological target: Intercellular adhesion molecule (ICAM-1), Integrin alpha-L/beta-2 (Homo sapiens, UniProt P05107+P05362+P20701); assay: Inhibition of ICAM-1 transfected CHO cell adhesion to integrin alphaL-beta2 of human JY cells; format: cell-based
Intercellular adhesion molecule (ICAM-1), Integrin alpha-L/beta-2, sequence (P20701 whole entry): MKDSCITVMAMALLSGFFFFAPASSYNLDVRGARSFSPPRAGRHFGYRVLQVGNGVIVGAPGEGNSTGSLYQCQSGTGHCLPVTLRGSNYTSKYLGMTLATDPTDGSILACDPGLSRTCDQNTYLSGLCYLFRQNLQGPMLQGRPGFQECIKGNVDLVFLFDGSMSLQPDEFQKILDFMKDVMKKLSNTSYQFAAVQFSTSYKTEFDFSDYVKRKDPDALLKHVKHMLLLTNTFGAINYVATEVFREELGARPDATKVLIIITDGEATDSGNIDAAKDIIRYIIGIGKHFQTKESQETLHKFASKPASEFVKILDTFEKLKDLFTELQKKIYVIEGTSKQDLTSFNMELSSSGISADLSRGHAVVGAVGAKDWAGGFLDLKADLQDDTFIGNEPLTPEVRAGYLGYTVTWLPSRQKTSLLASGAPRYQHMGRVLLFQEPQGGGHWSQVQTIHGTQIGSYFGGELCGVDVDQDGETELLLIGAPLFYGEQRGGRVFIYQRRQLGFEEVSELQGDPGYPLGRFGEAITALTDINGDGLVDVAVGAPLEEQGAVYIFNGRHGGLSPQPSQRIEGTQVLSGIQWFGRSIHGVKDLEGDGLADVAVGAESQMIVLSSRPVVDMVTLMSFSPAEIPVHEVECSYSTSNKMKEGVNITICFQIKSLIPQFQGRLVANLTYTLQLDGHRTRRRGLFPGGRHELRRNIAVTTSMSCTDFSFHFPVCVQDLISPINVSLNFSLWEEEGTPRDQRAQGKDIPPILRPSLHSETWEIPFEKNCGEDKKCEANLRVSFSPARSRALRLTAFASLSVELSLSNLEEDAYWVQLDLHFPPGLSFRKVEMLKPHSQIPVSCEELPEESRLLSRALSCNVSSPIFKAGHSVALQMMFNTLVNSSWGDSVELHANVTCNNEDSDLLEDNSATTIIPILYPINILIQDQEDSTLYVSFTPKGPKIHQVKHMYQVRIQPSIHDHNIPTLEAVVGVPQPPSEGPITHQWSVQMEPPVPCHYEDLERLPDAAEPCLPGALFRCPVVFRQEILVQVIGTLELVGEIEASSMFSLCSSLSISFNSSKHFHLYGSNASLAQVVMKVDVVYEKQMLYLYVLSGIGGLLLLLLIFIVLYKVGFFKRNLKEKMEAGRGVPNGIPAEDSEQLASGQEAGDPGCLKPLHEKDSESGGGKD
Intercellular adhesion molecule (ICAM-1), Integrin alpha-L/beta-2, sequence (P05362 whole entry): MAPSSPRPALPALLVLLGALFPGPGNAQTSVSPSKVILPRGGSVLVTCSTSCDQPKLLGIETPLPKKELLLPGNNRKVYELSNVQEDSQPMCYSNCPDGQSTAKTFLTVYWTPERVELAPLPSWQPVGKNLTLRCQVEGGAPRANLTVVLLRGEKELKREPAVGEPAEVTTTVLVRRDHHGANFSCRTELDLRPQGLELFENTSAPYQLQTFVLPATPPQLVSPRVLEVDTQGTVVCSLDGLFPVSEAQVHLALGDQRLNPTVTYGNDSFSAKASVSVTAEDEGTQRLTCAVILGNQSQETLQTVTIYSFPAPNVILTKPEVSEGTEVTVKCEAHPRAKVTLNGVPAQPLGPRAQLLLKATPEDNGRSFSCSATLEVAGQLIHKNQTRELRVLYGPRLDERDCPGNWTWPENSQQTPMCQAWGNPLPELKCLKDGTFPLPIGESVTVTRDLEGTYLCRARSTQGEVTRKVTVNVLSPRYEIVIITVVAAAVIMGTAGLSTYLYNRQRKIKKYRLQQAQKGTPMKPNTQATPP
Intercellular adhesion molecule (ICAM-1), Integrin alpha-L/beta-2, sequence (P05107 whole entry): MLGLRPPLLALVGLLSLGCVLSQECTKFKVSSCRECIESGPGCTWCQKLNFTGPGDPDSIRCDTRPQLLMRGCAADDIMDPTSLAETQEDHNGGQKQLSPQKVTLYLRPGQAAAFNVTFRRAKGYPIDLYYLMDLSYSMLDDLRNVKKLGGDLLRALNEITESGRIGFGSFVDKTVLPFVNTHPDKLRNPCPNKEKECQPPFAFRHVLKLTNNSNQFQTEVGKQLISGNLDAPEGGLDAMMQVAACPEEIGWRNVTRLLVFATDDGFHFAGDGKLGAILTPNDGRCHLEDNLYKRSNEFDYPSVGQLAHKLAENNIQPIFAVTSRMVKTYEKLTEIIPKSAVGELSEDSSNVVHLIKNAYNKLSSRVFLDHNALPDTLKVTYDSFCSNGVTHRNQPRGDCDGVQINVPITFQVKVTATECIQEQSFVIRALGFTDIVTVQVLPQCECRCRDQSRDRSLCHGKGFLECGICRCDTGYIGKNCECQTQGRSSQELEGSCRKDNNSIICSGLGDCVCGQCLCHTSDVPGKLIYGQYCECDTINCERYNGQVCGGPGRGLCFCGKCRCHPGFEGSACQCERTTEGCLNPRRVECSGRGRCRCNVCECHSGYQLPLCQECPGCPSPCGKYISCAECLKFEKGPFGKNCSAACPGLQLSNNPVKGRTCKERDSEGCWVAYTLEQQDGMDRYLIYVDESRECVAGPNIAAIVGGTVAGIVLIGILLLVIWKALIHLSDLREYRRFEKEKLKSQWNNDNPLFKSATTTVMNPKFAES

[6] = biological target: Integrin alpha1/beta1 (Homo sapiens); assay: Inhibition of integrin alpha1-beta1 adhesion using K562 cells expressing alpha-1
[7] = Inhibition of integrin alpha1-beta1 adhesion using K562 cells expressing alpha-1; format: cell-based, Homo sapiens
Integrin alpha-4/beta-1 [8] = biological target: T1, Integrin alpha-4/beta-1; assay: Inhibition of VCAM-Ig binding to integrin alpha4-beta1 of Jurkat cells; format: cell-based
Integrin alpha-4/beta-1 [9] = biological target: T1, Integrin alpha-4/beta-1; assay: Inhibition of integrin alpha4-beta1 adhesion to Jurkat cells (No inhibition); format: cell-based; how it was run: as §1

pIC50 (Integrin alpha-4/beta-1 [1]) | pIC50 (Integrin alpha-4/beta-1 [2]) | Structure (SMILES) | other results
6.00 | 4.40 | CC(C)C[C@H](NC(=O)Cc1ccccc1)C(=O)N[C@@H](CC(=O)O)C(=O)N[C@H](C(=O)O)C(C)C (PhAc-Leu-Asp-Val-OH) | –
4.18 | 3.76 | CC[C@H](C)[C@H](N)C(=O)N[C@@H](CC(C)C)C(=O)N[C@@H](CC(=O)O)C(=O)N[C@H](C(=O)O)C(C)C (H-ILDV-OH) | –
9.22 | 8.22 | Cc1ccccc1NC(=O)Nc1ccc(CC(=O)N[C@@H](CC(C)C)C(=O)N[C@@H](CC(=O)O)C(=O)N[C@H](C(=O)O)C(C)C)cc1 | pIC50 [3]: < 4.00; pIC50 (Integrin alpha-4/beta-7): 5.10; pIC50 (Integrin alpha-5/beta-1): < 4.00; pIC50 [4]: < 4.00; pIC50 [5]: < 4.30; pIC50 [6]: < 4.00
6.37 | 5.30 | CC(C)C[C@H](NC(=O)Cc1ccc(O)cc1)C(=O)N[C@@H](CC(=O)O)C(=O)N[C@H](C(=O)O)C(C)C | –
9.00 | 8.10 | Cc1ccccc1NC(=O)Nc1ccc(CC(=O)N[C@@H](CC(C)C)C(=O)N[C@@H](CC(=O)O)C(=O)N[C@H](C(=O)N2CCC[C@H]2C(N)=O)C(C)C)cc1 ({NH(2-Me-phenyl)-CO}-[X1]LDVP-NH2) | –
– | – | Cc1ccccc1NC(=O)Nc1ccc(CC(=O)N[C@@H](CC(C)C)C(=O)N[C@@H](CC(=O)O)C(=O)N[C@H](C(=O)N2CCC[C@H]2C(=O)O)C(C)C)cc1 ({NH(2-Me-phenyl)-CO}-[X1]LDVP-OH) | pIC50 [3]: < 4.00; pIC50 (Integrin alpha-4/beta-7): 5.70; pIC50 [4]: < 4.00; pIC50 [7]: < 4.00; pIC50 [5]: < 4.00
8.40 | 7.70 | Cc1ccccc1NC(=O)Nc1ccc(CC(=O)N[C@@H](CCCCNC(=O)CCCCCN)C(=O)N[C@@H](CC(=O)O)C(=O)N[C@H](C(=O)N2CCC[C@H]2C(=O)O)C(C)C)cc1 ({NH(2-Me-phenyl)-CO}-[X1]K(Ahx)DVP-OH) | –
7.74 | 7.17 | Cc1ccccc1NC(=O)Nc1ccc(CC(=O)N[C@@H](CC(C)C)C(=O)N[C@@H](CC(=O)O)C(=O)O)cc1 | pIC50 [3]: < 4.00; pIC50 (Integrin alpha-4/beta-7): 4.23; pIC50 (Integrin alpha-5/beta-1): < 4.00; pIC50 [4]: < 4.00; pIC50 [7]: < 4.00; pIC50 [5]: < 4.00
6.53 | 5.49 | CC(C)C[C@H](NC(=O)Cc1ccc(NC(=O)c2ccccc2)cc1)C(=O)N[C@@H](CC(=O)O)C(=O)N[C@H](C(=O)O)C(C)C | –
7.52 | 6.70 | CC(C)C[C@H](NC(=O)Cc1ccc(NC(=O)OCc2ccccc2)cc1)C(=O)N[C@@H](CC(=O)O)C(=O)N[C@H](C(=O)O)C(C)C | –
– | – | Cc1ccccc1NC(=O)Nc1ccc(CC(=O)N[C@@H](CC(C)C)C(=O)O)cc1 | IC50 (Integrin alpha-4/beta-1 [8]): No inhibition; IC50 (Integrin alpha-4/beta-1 [9]): Not Active
– | – | Cc1ccccc1NC(=O)Nc1ccc(CC(=O)O)cc1 | IC50 (Integrin alpha-4/beta-1 [8]): No inhibition; IC50 (Integrin alpha-4/beta-1 [9]): Not Active
8.52 | 7.52 | CC(C)C[C@H](NC(=O)Cc1ccc(NC(=O)Nc2ccccc2)cc1)C(=O)N[C@@H](CC(=O)O)C(=O)N[C@H](C(=O)O)C(C)C | –

Structure (SMILES) | pIC50 (Integrin alpha-4/beta-1 [1]) | pIC50 (Integrin alpha-4/beta-1 [2]) | other results
CC(C)C[C@H](NC(=O)[C@@H](N)Cc1ccc(O)cc1)C(=O)N[C@@H](CC(=O)O)C(=O)N[C@H](C(=O)O)C(C)C (H-YLDV-OH) | 4.90 | 4.29 | –
Cc1ccccc1NC(=O)Nc1ccc(CC(=O)N[C@@H](CC(C)C)C(=O)N[C@@H](CC(=O)O)C(=O)N[C@H](C(=O)N2CCC[C@H]2C(=O)N[C@@H](CO)C(=O)N[C@H](C(=O)O)[C@@H](C)O)C(C)C)cc1 ({NH(2-Me-phenyl)-CO}-[X1]LDVPST-OH) | 9.00 | 8.30 | –
